Hits are enriched below; roughly 8.7% of the tested compounds scored in any of these assays.
PostGolgi yeast – phenotypic screen on post-Golgi transport, primary screen; AID 739, 2007; 98,000 tested, 0.9% active; post-Golgi transport phenotypic cell assay; inhibition, % at 10 µM;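 further: yeast cells grown in 1536-well plates; yeast grown about 18 h at 30C before absorbance read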
E coli WT exp – growth inhibitors of wild-type E. coli, primary screen, strain BW25113, expanded library, OD600 | OD600 absorbance | growth inhibition, % at 100 µM | 98,000 tested, 0.15% active;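 active means growth inhibition above about 50% at one test dose, limit read from the data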;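 further: growth measured after 20 h incubation at 37 °C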
PostGolgi ctrl – growth inhibition of yeast control strain, primary screen, counter-screen for post-Golgi transport modulator project; 98,000 tested, 5% active; efflux-deficient yeast background strain, growth absorbance A615, 16 h; inhibition, % at 10 µM
Cav32 inh – Cav3.2 calcium influx blockers – cell-based, Fluo-4 calcium fluorescence, FDSS, MLSMR library, primary screen; Voltage-dependent T-type calcium channel subunit alpha-1H (Homo sapiens), O95180; Cav3.2-expressing cells; stronger effect = lower value; B-score at 10 µM; 100,000 tested, 4% active; AID 449739, 2010;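 active means single-dose well whose peak fluorescence ratio is a statistical outlier from its plate by either plate-standardised score or position-corrected B-score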
tolC growth inh – growth inhibitors of E. coli tolC mutant, primary screen, strain BW25113 ΔtolC::kan, 384-well; OD615; growth inhibition, % at 10 µM (by protocol); 65,000 tested, 2.2% active; AID 573, 2007;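 active means growth inhibition at or above a cutoff equal to the mean over every tested compound plus 3 SD, cut at about 60% in these data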;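 further: growth measured after 20 h incubation at 37 °C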
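Test system: E. coli BW25113 ΔtolC::kan bacteria; incubation: 37 °C, 20 h exposure; medium: LB broth supplemented with 50 µg/mL kanamycin; read-out basis: percent growth inhibition; signal: A615 absorbance measurement; compound: 10 µM final, single dose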
Pyk2 oligo antag – antagonists of Pyk2 self-association, primary screen, Q293 cells, FERM NanoBiT luminescence, HTS. 99,000 tested, 0.83% active. z-score (the deposit names both 25 µM and 10 µM). Protein-tyrosine kinase 2-beta (Homo sapiens), Q14289. stronger effect = lower value. AID 1347419, 2020;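 active means Z-score of -3 or lower, scaled per plate to the spread of control and sample wells; inactive means z-score above -3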;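 further: negative z-score means lost luminescence so less FERM oligomerization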
Target sequence (Q14289 whole entry, looked up): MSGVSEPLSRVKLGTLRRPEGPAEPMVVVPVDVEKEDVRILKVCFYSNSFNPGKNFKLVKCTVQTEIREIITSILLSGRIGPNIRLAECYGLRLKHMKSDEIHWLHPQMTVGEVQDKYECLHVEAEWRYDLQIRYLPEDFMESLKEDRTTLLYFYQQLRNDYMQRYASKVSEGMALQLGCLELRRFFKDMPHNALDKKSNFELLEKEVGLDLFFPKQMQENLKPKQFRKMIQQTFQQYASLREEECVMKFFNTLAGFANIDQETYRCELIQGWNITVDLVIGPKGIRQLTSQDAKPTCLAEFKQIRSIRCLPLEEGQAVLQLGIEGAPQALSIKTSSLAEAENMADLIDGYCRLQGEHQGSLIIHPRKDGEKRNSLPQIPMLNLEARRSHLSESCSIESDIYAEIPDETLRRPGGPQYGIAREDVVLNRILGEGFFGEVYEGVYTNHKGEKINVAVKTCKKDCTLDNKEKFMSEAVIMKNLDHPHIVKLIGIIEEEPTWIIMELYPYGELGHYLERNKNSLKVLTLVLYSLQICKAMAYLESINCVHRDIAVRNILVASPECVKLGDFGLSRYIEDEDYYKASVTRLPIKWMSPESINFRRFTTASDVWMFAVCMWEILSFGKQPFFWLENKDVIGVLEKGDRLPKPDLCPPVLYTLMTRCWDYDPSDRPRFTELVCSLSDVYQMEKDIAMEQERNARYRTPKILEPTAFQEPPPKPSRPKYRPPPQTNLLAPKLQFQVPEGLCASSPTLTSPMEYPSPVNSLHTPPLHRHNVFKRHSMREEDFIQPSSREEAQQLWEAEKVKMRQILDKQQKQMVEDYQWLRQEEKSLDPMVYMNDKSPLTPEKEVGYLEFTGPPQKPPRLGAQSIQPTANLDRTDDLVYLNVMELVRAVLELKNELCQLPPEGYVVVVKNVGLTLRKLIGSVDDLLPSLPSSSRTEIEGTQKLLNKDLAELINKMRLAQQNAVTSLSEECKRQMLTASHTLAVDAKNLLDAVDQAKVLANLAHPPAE
The depositor's hits bear a star; nt = not tested or not shown. Unless noted, no stated cut-off is given here; in the data, active means inhibition above about 30%; inactive means the rest.

SMILES	PostGolgi yeast	E coli WT exp	PostGolgi ctrl	Cav32 inh	tolC growth inh	Pyk2 oligo antag
Cc1nc(C(=O)N(C)C)nn1-c1cc(Cl)cc(Cl)c1	-7	4	1	1.1	nt	1
COc1ccc(-n2c(SCCC#N)nnc2-c2cc(Cl)ccc2OC)cc1Cl	-1	-13	7	-4.3*	24	-0.79
CCCCn1nnnc1NCc1ccc(C)s1	nt	nt	nt	0.22	nt	0
CS(=O)(=O)N1CCCC(C(=O)NCCCN2CCOCC2)C1 (configuration not stated)	-11	8	0	1.3	-12	0.96
CCSc1nnc(NC(=O)c2ccc3ccccc3n2)s1	13	-4	33*	-0.92	nt	0.33
O=C(c1ccc(Oc2ccccc2)cc1)c1nc2c(n1O)CCCC2	-2	9	15	-1.7	nt	-0.58
COCCn1c(C2CCCCC2)nc2sc3ccccc3c(=O)c2c1=O	39*	-7	85*	nt	19	0.68
CCOC(=O)CN(C(=O)c1ccccc1)c1ccccc1C	-5	-3	23	0.59	3	0.71
Cc1nn(-c2ccc(Cl)c(Cl)c2Cl)c(=O)c2ccccc12	-9	-10	29	-2.7	nt	-0.91
Nc1cc(Cl)ccc1C(=O)OCC(=O)NC1CCS(=O)(=O)C1 (configuration not stated)	3	0	36*	-0.0078	nt	-0.61
C=CC[C@]12CC=CC(=O)[C@@]1(O)O[C@H](c1ccc(OC)c(OC)c1)[C@H]2C	nt	nt	nt	0.15	nt	nt
CCN(CC)C(=O)CC(c1ccc(N(C)C)cc1)c1c(O)cc(OC)cc1OC (configuration not stated)	nt	nt	nt	0.19	nt	nt
O=C(/C=C/c1ccccc1)CC(O)(c1ccccc1)C(F)(F)C(F)F (configuration not stated)	8	-1	66*	-1.4	nt	-2.9
CC(C)(O[C@@H]1O[C@H](CO)[C@@H](O)[C@H](O)[C@H]1O)[C@H]1Cc2cc3ccc(=O)oc3cc2O1	nt	nt	nt	1.3	nt	nt
O=c1cc(-c2ccccc2)[nH]c2[nH]n(-c3ccccc3)c(=O)c12	23	-2	5	-0.3	-26	-3.8*
Cc1ccc(-c2cc(C(=O)NCCN3CCOCC3)no2)cc1	-5	4	30*	0.77	-16	0.23
Cc1ccc(C)c2[nH]c(=O)c(CCNC(=O)C(C)(C)C)cc12	0	9	2	-0.62	-9	nt
Cc1cc(Cl)c(S(=O)(=O)N2CCCCCC2)cc1OCC(=O)NC1CCCCC1	4	-13	18	-4.2*	nt	0.99
COc1ccc(-c2nc(N)ncc2-c2csc(C)n2)c(O)c1	-5	-2	4	0.28	-18	-0.68
Cc1nn(-c2ccc(C(=O)Nc3nnc(C4CC4)s3)cc2)c(C)c1Cl	-13	-15	-3	0.17	-7	-0.32
O=C(O)CCC(=O)N1CCc2cc(S(=O)(=O)N3CCC(Cc4ccccc4)CC3)ccc21	5	-12	nt	-0.081	100*	nt
CC(=O)c1sc(Nc2nc3ccc(F)cc3s2)nc1C	7	-4	27	-0.0047	60	-1.3
O=C1CC(SCCO)C(=O)N1c1ccc(Oc2ccccc2)cc1 (configuration not stated)	-5	6	-8	-1.9	7	1.3
CC(C)COC(=O)c1cc(=O)[nH]c2ccccc12	-19	5	8	-0.36	8	-0.94
CCCCN(CC)S(=O)(=O)c1ccc(C(=O)Nc2nnc(CSC)o2)cc1	-7	12	9	-1.2	98*	-1.8
SMILES	PostGolgi yeast	E coli WT exp	PostGolgi ctrl	Cav32 inh	tolC growth inh	Pyk2 oligo antag
CC[C@H]1OC(=O)[C@H](C)[C@@H](O[C@H]2C[C@@](C)(OC)[C@@H](O)[C@H](C)O2)[C@H](C)[C@@H](O[C@@H]2O[C@H](C)C[C@H](N(C)C)[C@H]2O)[C@](C)(OC)C[C@@H](C)C(=O)[C@H](C)[C@@H](O)[C@]1(C)O	nt	nt	nt	-0.44	nt	nt
COc1ccc(N2CCN(C(c3nnnn3CCc3ccccc3)C(C)C)CC2)cc1 (configuration not stated)	9	-6	35*	-1.9	14	-0.83
COc1ccc(S(=O)(=O)NCCSc2ccccc2)cc1OC	-3	-2	2	-1.4	11	-1.1
COC(=O)/C(=C/c1cn(C)c2ccccc12)[N+](=O)[O-]	-10	8	2	nt	nt	nt
Cn1c(N2CCOCC2)nc2c1c(=O)n(Cc1ccc(Cl)c(Cl)c1)c(=O)n2C	-10	-3	40*	-1.2	5	-0.73
COc1cc2c(cc1NC(=O)CN1CCN(S(=O)(=O)c3ccccc3F)CC1)oc1ccccc12	9	-10	-3	-0.31	nt	1.2

Bioassay records deposited in PubChem by several laboratories.
